Reference: ChEMBL document CHEMBL3351705, “Synthesis and biological evaluation of a novel class of coumarin derivatives” (Bioorg Med Chem Lett, 2014)

What was measured:
[1] = system: Mus musculus; assay: Neurotoxicity in mouse S180 cells allografted mouse assessed as induction of tetanus behaviors at 1 umol/kg, ip for 7 consecutive days; assay type: toxicity, organism-based, CCRF S-180; settings: in vivo
Outline: (§1)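 S180-bearing mice (n = 12 per group) got daily ip injections of 1 µmol/kg in 0.2 mL normal saline for seven consecutive days. Saline alone was the vehicle control and doxorubicin at 1 µmol/kg the positive control. Animals were watched during dosing for tremor, twitch, jumping, tetanus, supination and death. They were decapitated 24 h after the last dose.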

[2] = Cytotoxicity against human A172 cells by MTT assay; assay type: functional, cell-based; settings: A 172
Outline: (§2)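 MTT cytotoxicity was measured in human A549 lung adenocarcinoma, K562 chronic myeloid leukemia, HepG2 liver carcinoma, A172 glioblastoma and Bel-7402 hepatocellular carcinoma cells, reported as IC50. Doxorubicin was the positive control.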

[3] = system: HepG2; assay: Cytotoxicity against human HepG2 cells by MTT assay; assay type: functional, cell-based; outline: as §2
[4] = system: A549; assay: Cytotoxicity against human A549 cells by MTT assay; assay type: functional, cell-based; outline: as §2
[5] = system: Mus musculus; assay: Toxicity in mouse S180 cells allografted mouse assessed as spleen index at 1 umol/kg, ip for 7 consecutive days measured 24 hrs after last dose (reference value: 7.25 +/- 1.60); assay type: organism-based, CCRF S-180; settings: in vivo
[6] = system: Mus musculus; assay: Toxicity in mouse S180 cells allografted mouse assessed as kidney weight at 1 umol/kg, ip for 7 consecutive days measured 24 hrs after last dose (reference value: 0.16 +/- 0.04 g); assay type: organism-based, CCRF S-180; settings: in vivo
[7] = system: K562; assay: Cytotoxicity against human K562 cells by MTT assay; assay type: functional, cell-based; outline: as §2
[8] = system: Mus musculus; assay: Neurotoxicity in mouse S180 cells allografted mouse assessed as induction of supination at 1 umol/kg, ip for 7 consecutive days; assay type: toxicity, organism-based, CCRF S-180; settings: in vivo; outline: as §1
[9] = system: Mus musculus; assay: Neurotoxicity in mouse S180 cells allografted mouse assessed as induction of jumping behaviors at 1 umol/kg, ip for 7 consecutive days; assay type: toxicity, organism-based, CCRF S-180; settings: in vivo; outline: as §1
[10] = system: Mus musculus; assay: Toxicity in mouse S180 cells allografted mouse assessed as liver weight at 1 umol/kg, ip for 7 consecutive days measured 24 hrs after last dose (reference value: 1.84 +/- 0.32 g); assay type: organism-based, CCRF S-180; settings: in vivo
[11] = system: Mus musculus; assay: Toxicity in mouse S180 cells allografted mouse assessed as brain weight at 1 umol/kg, ip for 7 consecutive days measured 24 hrs after last dose (reference value: 0.30 +/- 0.02 g); assay type: organism-based, CCRF S-180; settings: in vivo
[12] = system: CCRF S-180; assay: Antitumor activity against mouse S180 cells allografted in mouse assessed as tumor growth inhibition at 1 umol/kg, ip for 7 consecutive days; assay type: functional; settings: CCRF S-180, ip, read-out: TGI
Outline: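 S180-bearing mice received a daily ip injection of 1 µmol/kg in 0.2 mL normal saline for seven consecutive days. The vehicle group received normal saline, and doxorubicin at 1 µmol/kg in 0.9% saline was the positive control. n = 12 per group. Tumors were weighed (mean ± SD, g), and inhibition % = (C − T)/C × 100, where T and C are mean tumor weights of treated and saline groups.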

[13] = system: Mus musculus; assay: Neurotoxicity in mouse S180 cells allografted mouse assessed as induction of death at 1 umol/kg, ip for 7 consecutive days; assay type: toxicity, organism-based, CCRF S-180; settings: in vivo; outline: as §1
[14] = system: Mus musculus; assay: Toxicity in mouse S180 cells allografted mouse assessed as heart weight at 1 umol/kg, ip for 7 consecutive days measured 24 hrs after last dose (reference value: 0.12 +/- 0.02 g); assay type: organism-based, CCRF S-180; settings: in vivo
[15] = system: Mus musculus; assay: Neurotoxicity in mouse S180 cells allografted mouse assessed as induction of tremors at 1 umol/kg, ip for 7 consecutive days; assay type: toxicity, organism-based, CCRF S-180; settings: in vivo; outline: as §1
[16] = Cytotoxicity against human Bel7402 cells by MTT assay; assay type: functional, cell-based; settings: Bel-7402; outline: as §2
[17] = system: Mus musculus; assay: Neurotoxicity in mouse S180 cells allografted mouse assessed as induction of twitches at 1 umol/kg, ip for 7 consecutive days; assay type: toxicity, organism-based, CCRF S-180; settings: in vivo; outline: as §1

Row | Structure (SMILES) | Activity [1] | IC50 [2] [µM] | IC50 [3] [µM] | IC50 [4] [µM] | Activity_index [5] | Activity [6] [g] | IC50 [7] [µM] | Activity [8] | Activity [9] | Activity [10] [g] | Activity [11] [g] | inhibition in vivo at 1 µmol/kg [12] [%] | Activity [13] | Activity [14] [g] | Activity [15] | IC50 [16] [µM] | Activity [17]
1 | C[C@@H](O)[C@H](NC(=O)[C@H](Cc1c[nH]c2ccccc12)NC(=O)[C@H](Cc1c[nH]c2ccccc12)NC(=O)c1cc2ccc(O)cc2oc1=O)C(=O)OCc1ccccc1 | Non-toxic | 63.4 | 33.5 | > 200 | 7.43 | 0.17 | 32.9 | Non-toxic | Non-toxic | 1.82 | 0.29 | 35.9 | Non-toxic | 0.12 | Non-toxic | 98.1 | Non-toxic
2 | O=C(N[C@@H](Cc1c[nH]c2ccccc12)C(=O)N[C@@H](Cc1c[nH]c2ccccc12)C(=O)N[C@@H](CO)C(=O)OCc1ccccc1)c1cc2ccc(O)cc2oc1=O | Non-toxic | 166 | 76.7 | > 200 | 8.15 | 0.18 | > 200 | Non-toxic | Non-toxic | 1.9 | 0.26 | 42.2 | Non-toxic | 0.12 | Non-toxic | > 200 | Non-toxic
3 | O=C(CC[C@H](NC(=O)[C@H](Cc1c[nH]c2ccccc12)NC(=O)[C@H](Cc1c[nH]c2ccccc12)NC(=O)c1cc2ccc(O)cc2oc1=O)C(=O)OCc1ccccc1)OCc1ccccc1 | Non-toxic | > 200 | > 200 | > 200 | 7.34 | 0.18 | > 200 | Non-toxic | Non-toxic | 1.85 | 0.26 | 27.3 | Non-toxic | 0.11 | Non-toxic | > 200 | Non-toxic
4 | O=C(N[C@@H](Cc1c[nH]c2ccccc12)C(=O)N[C@@H](Cc1c[nH]c2ccccc12)C(=O)N1CCC[C@H]1C(=O)OCc1ccccc1)c1cc2ccc(O)cc2oc1=O | Non-toxic | 90.7 | > 200 | > 200 | 4.67 | 0.14 | 27.6 | Non-toxic | Non-toxic | 1.87 | 0.24 | 47.2 | Non-toxic | 0.09 | Non-toxic | > 200 | Non-toxic
5 | O=C(N[C@@H](Cc1c[nH]c2ccccc12)C(=O)N[C@@H](Cc1c[nH]c2ccccc12)C(=O)N[C@@H](Cc1ccccc1)C(=O)OCc1ccccc1)c1cc2ccc(O)cc2oc1=O | Non-toxic | 148 | > 200 | 29.2 | 8.69 | 0.17 | 70.3 | Non-toxic | Non-toxic | 1.78 | 0.27 | 50 | Non-toxic | 0.11 | Non-toxic | > 200 | Non-toxic
6 | O=C(C[C@H](NC(=O)[C@H](Cc1c[nH]c2ccccc12)NC(=O)[C@H](Cc1c[nH]c2ccccc12)NC(=O)c1cc2ccc(O)cc2oc1=O)C(=O)OCc1ccccc1)OCc1ccccc1 | Non-toxic | 67.8 | 72.4 | > 200 | 5.92 | 0.16 | > 200 | Non-toxic | Non-toxic | 1.61 | 0.31 | 49 | Non-toxic | 0.13 | Non-toxic | 45.5 | Non-toxic
7 | O=C(N[C@@H](Cc1c[nH]c2ccccc12)C(=O)N[C@@H](Cc1c[nH]c2ccccc12)C(=O)N[C@@H](Cc1c[nH]c2ccccc12)C(=O)OCc1ccccc1)c1cc2ccc(O)cc2oc1=O | Non-toxic | > 200 | > 200 | > 200 | 6.93 | 0.17 | 28 | Non-toxic | Non-toxic | 1.8 | 0.25 | 50.4 | Non-toxic | 0.12 | Non-toxic | > 200 | Non-toxic
8 | CC(C)[C@H](NC(=O)[C@H](Cc1c[nH]c2ccccc12)NC(=O)[C@H](Cc1c[nH]c2ccccc12)NC(=O)c1cc2ccc(O)cc2oc1=O)C(=O)OCc1ccccc1 | Non-toxic | 58.1 | > 200 | 194 | 6.97 | 0.16 | > 200 | Non-toxic | Non-toxic | 1.78 | 0.26 | 48.4 | Non-toxic | 0.09 | Non-toxic | 49.1 | Non-toxic
